The species named for assay [1] is Rattus norvegicus. Description: Neuroprotective activity against oxygen glucose deprivation/reperfusion-induced Wistar rat cortical brain assessed as concentration required to reduce glutamate release by measuring efficacy window. The assay is classed as functional. A digest of the protocol: (§1)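 Male Wistar rat cortical slices (400 μm) in oxygenated ACSF, pH 7.4, 1 h at room temperature, then 30 min at 37 °C. OGD for 30 min in glucose-free ACSF with 11 mM sucrose under 95% N₂/5% CO₂. Compound added in the reoxygenation buffer. Glutamate and LDH release measured. Mean ± SEM of at least four experiments, ANOVA with Dunnett test.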

The species entered for assay [2] is Rattus norvegicus. Description: Neuroprotective activity against oxygen glucose deprivation/reperfusion-induced Wistar rat cortical brain assessed as concentration required to reduce LDH release by measuring efficacy window. Format: functional. The method, boiled down: as §1
Assay [3] is filed under the species Rattus norvegicus. Kind of assay: Neuroprotective activity against oxygen glucose deprivation/reperfusion-induced Wistar rat cortical brain assessed as reduction in glutamate release relative to control. Format: functional. Also on record: concentration or dose not given beside the values. A digest of the protocol: as §1
The species named for assay [4] is Rattus norvegicus. Kind of assay: Neuroprotective activity against oxygen glucose deprivation/reperfusion-induced Wistar rat cortical brain assessed as reduction in LDH release relative to control. Format: functional. The arrangement: concentration or dose not given beside the values. The method, boiled down:
as §1

Assay [5] has as its system SH-SY5Y. Description: Neuroprotective activity against glutamate-induced toxicity in human SH-SY5Y cells assessed as reduction in ROS production measured after 24 hrs by DCFH-DA staining based assay. The assay is classed as functional, cell-based. Conditions: dose 0.1-10 µM. A digest of the protocol: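 Human SH-SY5Y neuroblastoma cells were preloaded with DCFH-DA (5 μM, 30 min) and washed in PBS. They were then pretreated for 1 h with compound (0.1-10 μM; DMSO stock diluted in PBS, final DMSO <0.01%) and challenged with glutamate (50 mM). Fluorescence (ex 485/em 535 nm) was read at 24 h and expressed as % inhibition of glutamate-induced ROS. Data are mean ± SEM of 4 experiments run in triplicate or quadruplicate.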

Assay [6] relates to SH-SY5Y. Description: Neuroprotective activity against 6-OHDA-induced toxicity in human SH-SY5Y cells assessed as reduction in condensed and fragmented nuclei at 10 uM pretreated for 1 hr followed by 6-OHDA challenge measured after 2 hrs by DAPI staining based assay relative to control. Conditions: time 3 hrs. Also on record: scale not given: the % may be the effect or the level left. Format: functional. The method, boiled down: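 DAPI staining of SH-SY5Y cells pretreated 1 h with compound at 10 μM, then given 6-OHDA 55 μM for 2 h. Condensed or fragmented nuclei scored as apoptotic. Mean ± SEM of 4 independent experiments.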

The test system of assay [7] is SH-SY5Y. Description: Neuroprotective activity against 6-OHDA-induced toxicity in human SH-SY5Y cells assessed as cell viability at 0.1 uM pretreated for 1 hr followed by 6-OHDA challenge measured after 2 hrs by MTT assay. The assay is classed as functional, cell-based. The note with it: time 3.0 hrs.
The species entered for assay [8] is Rattus norvegicus. Description: Inhibition of high voltage-activated calcium current in Wistar rat brain piriform cortex assessed as time required to inhibit barium current by whole cell patch clamp method. Format: functional. The method, boiled down:
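Acutely dissociated P15-P22 Wistar rat piriform cortex neurons recorded whole-cell at holding -70 mV. 5 mM Ba²⁺ was the charge carrier, with a Cs methanesulfonate pipette. HVA currents evoked by step or ramp protocols from -60 mV. Compound applied by local perfusion (DMSO 0.02-0.67%). Peak I_Ba amplitude tracked over time, and concentration-response fitted with the sum of two Hill functions.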

For assay [9], the system named is SH-SY5Y. Kind of assay: Neuroprotective activity against glutamate-induced toxicity in human SH-SY5Y cells assessed as reduction in ROS production at 0.1 to 10 uM by DCFH-DA staining based assay. The assay is classed as functional, cell-based. Conditions: dose 0.1-10 µM, time 24.0 hrs, TDE = time-dependent effect. A digest of the protocol: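 SH-SY5Y cells loaded with DCFH-DA (5 μM, 30 min) and washed before treatment. Pretreated 1 h with compound (0.1-10 μM), then glutamate 50 mM. Fluorescence (ex 485/em 535 nm) read at 1 h or 24 h and expressed as % inhibition of glutamate-induced ROS. 4 independent experiments.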

Assay [10] is filed under the species Rattus norvegicus. Description: Inhibition of transient voltage-dependent sodium current in Wistar rat brain piriform cortex layer by whole cell patch clamp method. Format: functional.
For assay [11], the species on record is Rattus norvegicus. Kind of assay: Inhibition of transient voltage-dependent sodium current in Wistar rat brain piriform cortex layer assessed as negative shift of inactivation function at 15 uM by whole cell patch clamp method. Format: functional.
The species entered for assay [12] is Rattus norvegicus. Kind of assay: Inhibition of transient voltage-dependent sodium current in Wistar rat brain piriform cortex layer assessed as reduction in maximal current amplitude at 5 uM by whole cell patch clamp method. The assay is classed as functional.
For assay [13], the species on record is Rattus norvegicus. Description: Inhibition of transient voltage-dependent sodium current in Wistar rat brain piriform cortex layer assessed as reduction in maximal current amplitude at 15 uM by whole cell patch clamp method. Format: functional.
For assay [14], the species on record is Rattus norvegicus. Description: Inhibition of persistent voltage-dependent sodium current in Wistar rat brain piriform cortex layer at 5 uM by whole cell patch clamp method. The assay is classed as functional.
For assay [15], the species on record is Rattus norvegicus. Description: Inhibition of persistent voltage-dependent sodium current in Wistar rat brain piriform cortex layer at 15 uM by whole cell patch clamp method. Format: functional.
Assay [16] is filed under the species Rattus norvegicus. Kind of assay: Inhibition of persistent voltage-dependent sodium current in Wistar rat brain piriform cortex layer at 50 uM by whole cell patch clamp method. Format: functional.

Active and inactive are the calls of the source. The rule behind the calls is not given here.

In the case of `CCCN(CCC)/C(C)=N/C1=Nc2ccccc2CS1`, the Efficacy in assay [1] and in assay [2] was 0.1 µM in each case. The Activity was 90.5% in assay [3]; 58.2% in [4]; “Dose-Dependent Effect” in assay [5]; over 20% in [6]; “Tde” in [9]. The outcome in [7] was Active. For the same compound, the Time in assay [8] worked out at 128.2 ms.
With `CCN(CC)/C(C)=N/C1=Nc2ccccc2CS1`, the Efficacy in assay [1] and in assay [2] was 0.1 µM throughout. For the same compound, the Activity in assay [3] is 100%; in [4], 72.4%; in assay [5] it was “Dose-Dependent Effect”; in assay [6], over 20%; in assay [11] it was 11.8 mV; in assay [9], “Tde”. The outcome in assay [7] was Active. The inhibition entry in assay [10] was “Dose-Dependent Effect”. In addition, the values for the inhibition in vivo at 5 µM in assay [12] and in assay [14] were 26.4% and 70.7%, respectively. The inhibition in vivo at 15 µM in assay [13] came to 24.2%; in [15], 77%. In addition, the inhibition in vivo at 50 µM in assay [16] turned out to be 91.8%.

(Values after ChEMBL document CHEMBL5260794, “Synthesis and biological evaluation of a new class of benzothiazines as neuroprotective agents” (Eur J Med Chem, 2017).)
